# Calls of active or inactive are those of the source.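 Rule for the calls: active = compounds whose fitted half-maximal concentration for reducing fibroblast viability is 100 µM or lower; inactive = the rest.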
# System: LL 47 lung fibroblast viability, ATP luminescence
# Assay: inhibition of LL 47 lung fibroblast growth, concentration-response curve, selectivity screen for endothelial cell growth inhibitor project, cellular system, ATP luminescence readout (AID 821)
# In short: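 Material – LL 47 human lung fibroblasts · Input – 1,150 cells/well · Doses – compound concentration series from 0.039 to 20 µM, 0.2% DMSO · Timing – 72 h exposure, 37 °C · Detection – CellTiter-Glo luminescence · Read-out basis – percent viability relative to untreated wells, EC50 via 4-parameter fit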
row,SMILES,EC50
1,O=C(Cc1sc(-c2ccccc2Cl)nc1-c1ccccc1)Nc1ccc(F)cc1,19.4 µM
2,N=c1c2c(ncn1CCN1CCOCC1)Oc1ccc3ccccc3c1C2c1ccccc1 (stereo not drawn),17.5 µM
3,CC(C)(C)c1nn(-c2ccccc2)c2[nH]c(=O)c(CNCc3ccc4c(c3)OCO4)cc12,20.6 µM
4,CC1CC(C)CN(S(=O)(=O)c2ccc(C(=O)Nc3nnc(-c4cccs4)o3)cc2)C1 (stereo not drawn),8.61 µM
5,CCC(C)(C)NC(=O)C(c1ccc(C)o1)N(Cc1cccs1)C(=O)Cn1nnc2ccccc21 (stereo not drawn),13.9 µM
6,CN(CCO)c1cc(Sc2nc3ccccc3s2)c2nonc2c1[N+](=O)[O-],18.6 µM
7,CC1CC(C)CN(S(=O)(=O)c2ccc(C(=O)NCCCn3ccnc3)cc2)C1 (stereo not drawn),1.77 µM
8,COc1cc(NC(=O)c2cccs2)c(C(=O)OCC(=O)NCc2ccccc2)cc1OC,20.6 µM
9,CC(Nc1nc(N2CCCC2)nc2ccccc12)c1ccccc1 (stereo not drawn),11.7 µM
10,COC(=O)NC(=C(Cl)Cl)S(=O)(=O)c1ccccc1,12.2 µM
11,O=C1C=C(c2ccc(Cl)cc2)C(=O)N1Nc1ccccc1,14.9 µM
12,CCOC(=O)CSc1cccc2cccnc12,12.6 µM
13,COc1ccc(-c2cc(C#N)nc(N3CCNCC3)n2)cc1,11.8 µM
14,CCn1c(=O)cc(C(=O)OC)sc1=Nc1ccc(F)c(F)c1,17.4 µM
15,Oc1ccc(Cl)cc1-c1cc(-c2ccco2)[nH]n1,> 10 µM (inactive)
16,Cc1ccc(C(=O)c2c(C)oc3c2C(=O)C(=O)c2ccccc2-3)cc1,3.46 µM
17,CN1CCN(S(=O)(=O)c2ccc(NC(=O)Nc3cccc(Cl)c3)cc2)CC1,16.5 µM
18,CCOC(=O)c1sc2nc(C(C)C)c3c(c2c1N)CC(C)(C)OC3,12.4 µM
19,COc1ccc(CC(=O)Nc2ccc(-c3nc4cc(C)ccc4o3)c(O)c2)cc1OC,18.6 µM
20,COc1ccc(C2=Nn3c(nnc3C3CCCCC3)SC2)cc1OC,14.1 µM
21,CCOC(=O)c1c(CC(C)C)csc1NC=O,20.4 µM
22,Cc1cc(C)c2oc(-c3ccc(Cl)c(NC(=O)c4ccc(C#N)cc4F)c3)nc2c1,6.89 µM
23,Cc1ccsc1/C=C/c1ccc2cccc(O)c2n1,10.9 µM

row,SMILES,EC50
1,CCC(C)(C)n1nnnc1C(c1cc2cc(C)cc(C)c2[nH]c1=O)N1CCN(Cc2ccc3c(c2)OCO3)CC1 (stereo not drawn),9.88 µM
2,O=C(Oc1cccc2cccnc12)c1ccc2c(c1)OCCO2,6.78 µM
3,Cn1cc(/C=N/n2cnc3scc(-c4ccccc4)c3c2=O)c2ccccc21,12.9 µM
4,O=C(Cn1c(=O)n(CCCC(=O)NC2CCCC2)c(=O)c2ccccc21)NCCC1=CCCCC1,19.4 µM
5,COc1ccc(S(=O)(=O)Nc2ccc(O)c3ccccc23)cc1,13.1 µM
6,CCOc1ccccc1-n1c(CN2CCN(C(=O)c3ccco3)CC2)nc2ccccc2c1=O,5.7 µM
7,Cc1ccc(S(=O)(=O)N2CCCN(S(=O)(=O)c3ccc(C(F)(F)F)cc3)CC2)cc1,16.1 µM
8,Oc1c(C(Nc2ccccn2)c2ccccn2)ccc2cccnc12 (stereo not drawn),5.55 µM
9,COc1cc(N=c2ssnc2Cl)cc(OC)c1OC,15.2 µM
10,CCCCCCOC(=O)C(C#N)c1nc2ccccc2nc1N1CCN(CC)CC1 (stereo not drawn),17.6 µM
11,Cn1c(=NC(=O)CCl)sc2ccccc21,< 0.039 µM
12,COc1ccc(S(=O)(=O)N2N=C(C)Oc3ccccc3C2=O)cc1,19.5 µM
13,O=C1CC(c2ccco2)Cc2nc(Nc3nc(-c4ccccc4)c4ccccc4n3)ncc21 (stereo not drawn),14 µM
14,Cn1c(=O)n(C)c2cc(NC(=O)CCl)ccc21,10 µM
15,Cc1cccc(N2CCN(C(=O)Cn3sc4nc(C)cc(C)c4c3=O)CC2C)c1 (stereo not drawn),9.93 µM
16,CCN1CCN(c2cc(C)c3cc(NC(=O)c4ccc(OC)c(OC)c4)ccc3n2)CC1,15.2 µM
17,O=S(=O)(CCN(CCS(=O)(=O)C(F)(F)F)CC1CCCO1)C(F)(F)F (stereo not drawn),5.88 µM
18,COc1ccc(-c2nnc(Nc3nc4c(OC)cccc4s3)o2)cc1,> 10 µM (inactive)
19,CCOC(=O)c1cnc(-n2nc(C)cc2C)nc1NC1CCCCC1,14.2 µM
20,O=c1c(Cl)c(NCCCO)cnn1-c1nc2ccccc2[nH]1,6.3 µM
21,COc1cc(/C=C/c2ccc3cccc(OC)c3n2)c(OC(C)=O)c([N+](=O)[O-])c1,17.2 µM
22,COc1cc2nc(N3CCN(C(=O)c4ccco4)CC3)nc(N)c2cc1OC,8.04 µM
23,Cc1nc(S(=O)(=O)N(C)c2ccccc2)c(C#N)c(C)c1Cl,18.7 µM

row,SMILES,EC50
1,Cc1cc(C)c2ccc(N)nc2c1O,2.82 µM
2,O=C(Nc1nc(NC(=O)c2ccco2)n(-c2ccccc2)n1)c1ccccc1,11.5 µM
3,CS(=O)(=O)c1nc(-c2cccs2)cc(C(F)(F)F)n1,7.32 µM
4,COc1cccc2sc(Nc3nc(C)c(C(C)=O)s3)nc12,5.54 µM
5,COC(=O)/C=C1\C(=O)N(c2nc3ccccc3s2)C(=S)N1c1ccc(F)cc1,17.8 µM
6,CSc1nncc(=O)[nH]1,13.1 µM
7,COc1ccc(C(=O)Oc2c(CN3CCOCC3)cc(Cl)c3cccnc23)cc1,6.15 µM
8,Cc1nc(NC(=O)CSc2nc3cccnc3n2C2CCCCC2)sc1C,8.49 µM
9,C#CCn1c(=NC(=O)c2ccc(Br)s2)sc2cccc(OC)c21,20.1 µM
10,CCOC(=O)C(C(C)=O)c1c(Br)c(O)c(O)c2c(C(=O)c3ccc(C)cc3)coc12 (stereo not drawn),8.67 µM
11,O=C1CC(Sc2nnc(-c3ccccc3O)o2)C(=O)N1c1ccccc1 (stereo not drawn),20.8 µM
12,Oc1c(CN2CCN(c3ccccn3)CC2)cc(Cl)c2cccnc12,5.46 µM
13,N#Cc1cc2sc3nnc(-c4ccncc4)n3c2cc1C#N,15.6 µM
14,COCCCn1[nH]c2c3c(ccc2c1=O)C(=O)c1ccccc1C3=O,17 µM
15,O=C(Nc1nnc(-c2ccccc2SCc2ccccc2F)s1)Nc1ccccc1F,16.2 µM
16,O=c1[nH]c2ccccc2n1C1CCN(CCCC(c2ccc(F)cc2)c2ccc(F)cc2)CC1,13.6 µM
17,Cc1nn(-c2nc3ccccc3s2)c(N)c1Sc1ccc(F)cc1,12.8 µM
18,COc1ccc(CN=C(C)c2c(C(F)(F)F)[nH]n(-c3nc4ccccc4s3)c2=O)cc1,18 µM
19,O=C(c1ccc(F)cc1)C(CN1CCOCC1)c1ccccc1 (stereo not drawn),6.42 µM
20,COCc1cc(=O)[nH]c(Nc2nc(C)c3ccccc3n2)n1,20.3 µM
21,CCOC(=O)c1ccccc1Nc1cn(C(C)=O)c2ccccc12,14.5 µM
22,Cc1cccc(NC(=O)Nc2cccc(Oc3c(F)c(F)c(F)c(F)c3F)c2)c1,17.5 µM
23,COc1ccc(OC)c(CCNC(=O)Cn2sc3nc(C)cc(C)c3c2=O)c1,11.7 µM

row,SMILES,EC50
1,O=C(CCS(=O)(=O)c1ccccc1)Nc1nc2c(s1)CCCC2,14.3 µM
2,O=C(NNC(=O)c1ccc([N+](=O)[O-])o1)c1ccccc1,11.7 µM
3,COc1ccc2nc(Nc3nc(CSc4nnnn4-c4ccccc4)cc(=O)[nH]3)nc(C)c2c1,13.8 µM
4,Cc1cc(C)n(S(=O)(=O)/C=C/c2ccccc2)n1,9.12 µM
5,OCc1ccc(O)c2ncccc12,9.4 µM
6,COc1ccc(C(=O)Nc2ccccc2C(=O)N(Cc2ccco2)C(C(N)=O)C(C)C)cc1 (stereo not drawn),17.4 µM
7,Oc1cccc2ccc(/C=C/c3cccs3)nc12,9.71 µM
8,COC(=O)C(CC(=O)c1ccc(Br)cc1)n1ccnc1 (stereo not drawn),14.7 µM
9,Cc1oc(-c2ccc(Cl)cc2)nc1CN1CCC(C(=O)N2CCN(Cc3ccccc3)CC2)CC1,17.5 µM
10,O=c1[nH]c(Nc2nc3ccccc3o2)nc2c1CCCC2,4.52 µM
11,O=c1ccsn1Cc1ccccc1,7.57 µM
12,CC1(C)Cc2c(c(N3CCOCC3)nc3snc(N)c23)CO1,10.9 µM
13,Cc1ccc(-c2csc3ncnc(Sc4nnc(CN5CCCCCC5=O)o4)c23)cc1,5.46 µM
14,Cc1ccccc1CS(=O)(=O)c1nnc([C@H](CC(C)C)NC(=O)OC(C)(C)C)o1,14.9 µM
15,CCCCCCc1cc2cc(-c3nnc(-c4ccccc4)o3)c(=O)oc2cc1O,20.3 µM
16,COc1ccc(C(=O)C(CN2CCOCC2)c2ccccc2)cc1F (stereo not drawn),5.53 µM
17,O=C(Nc1nccs1)c1c(O)c2cccc3c2n(c1=O)CCC3,15.2 µM
18,CCOc1cc(N2CCOCC2)c(OCC)cc1NC(=O)COc1cccc2cccnc12,6.41 µM
19,Cc1ccc(/C=N/Nc2ncc(Cl)cc2Cl)s1,15.2 µM
20,COCc1cc(CN2CCCC2)c(O)c2ncccc12,11.7 µM
21,Cn1c(=O)n(C)c2cc(C(=O)Nc3ccc4c(c3)OCO4)ccc21,12.9 µM
22,CC1(C)CC(=O)C2=C(C1)Oc1nc3ccccc3cc1C2C(C#N)C#N (stereo not drawn),14.5 µM
23,N#CC(c1ccccc1)c1ccc2c(C(F)(F)F)cc(C(F)(F)F)nc2n1 (stereo not drawn),18 µM

row,SMILES,EC50
1,COc1ccc(C(=O)C(CN2CCOCC2)c2ccccc2)cc1 (stereo not drawn),4.7 µM
2,C=CCOC(=O)C1=C(C)NC(SCC(=O)Nc2ccc(C)c(Cl)c2)=C(C#N)C1c1ccco1 (stereo not drawn),7.76 µM
3,O=S(=O)(c1ccc2c(c1)nc(COc1ccc(Cl)cc1)n2CC1CCCO1)N1CCOCC1 (stereo not drawn),8.4 µM
4,O=C(Nc1ccc(N2CCOCC2)cc1)Nc1ccc2nc(-c3ccco3)c(-c3ccco3)nc2c1,2.18 µM
5,N=c1c2c(-c3ccccc3)c(-c3ccccc3)n(Cc3ccco3)c2ncn1Cc1ccco1,7.06 µM
6,CN(C)C(=O)CSc1cccc2cccnc12,13.7 µM
7,O=C(Oc1cccc2cccnc12)c1cccs1,4.21 µM
8,N=c1n(CCN2CCCCC2)c2ccccc2n1CC(O)c1cccc(Br)c1 (stereo not drawn),13.3 µM
9,Cc1ccc2oc3c(c(=O)c2c1)C(c1cccc(Br)c1)N(Cc1ccco1)C3=O (stereo not drawn),18.3 µM
10,CCCCOc1ccc(C(=O)C(CN2CCOCC2)c2ccccc2)cc1 (stereo not drawn),6.5 µM
11,CC(=O)SC(C[N+](=O)[O-])c1cn(C(C)=O)c2ccccc12 (stereo not drawn),11.7 µM
12,Cc1cccc(CS(=O)(=O)c2nnc([C@H](Cc3ccccc3)NC(=O)OC(C)(C)C)o2)c1,16.7 µM
13,COC(=O)C1=C(O)/C(=C\c2ccc(CNC(=O)C(=O)Nc3ccc(C)cc3)o2)N=C1C,9.27 µM
14,N#Cc1c(NCCN)nc(-c2ccco2)c2c1CCCC2,11.7 µM
15,O=C1Nc2ccccc2/C1=C/C(=O)c1cccs1,6.78 µM
16,CN=C1c2cc3cc(OC)ccc3n2CCN1Cc1ccccc1,18.1 µM
17,CCOC(=O)/C=C/S(=O)(=O)c1ccc(NC(C)=O)cc1,6.96 µM
18,O=C1CSC(=S)N1Cc1cccnc1,9.72 µM
19,O=C(CSc1cccc2cccnc12)N1CCCC1,12.7 µM
20,CC1(C)Cc2ccccc2C(NNC(=O)c2ccccn2)=N1,11.5 µM
21,COc1cc(C(C[N+](=O)[O-])c2c(-c3ccccc3)cc3ccccn23)cc(OC)c1OC (stereo not drawn),18.7 µM

# From PubChem BioAssay AID821 (SRMLSC, 2007)
